CHO parental Ca = ATP-evoked calcium signal inhibitors, parental CHO, primary screen, counter-screen for OX1R antagonist project, cell-based, fluorescence, Fluo-8 calcium dye; parental CHO-K1, ATP-induced calcium, Fluo-8 fluorescence; inhibition, % at 5.6 µM; hit rate 0.63% among 330,000; AID 463079, 2010;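 active = inhibition above that plate's mean sample inhibition plus 3 SD, cut at about 26% in these data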;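 also: 0% = ATP-challenged DMSO wells and 100% = DMSO wells without ATP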
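Material – parental CHO cells · Reagent – ATP stimulus · Compound – single nominal dose of 5.6 µM per compound · Detection – Fluo-8 fluorescence · Read-out basis – percent inhibition of calcium signal · Controls – ATP-challenged DMSO wells low, unchallenged DMSO wells high · Repeats – no replicates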
TAAR1 ag = human TAAR1 agonists, primary screen, Fluo-8 calcium fluorescence, CHO RD-HGA16 cells. Trace amine-associated receptor 1 (Homo sapiens), Q96RJ0. vehicle wells 0%, saturating PEA agonist 100%. activation, % at 3 µM. hit rate 0.99% among 360,000. AID 624467, 2012;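 active = activation above the mean activation of all test compounds in the run plus 3 SD, cut at about 38% in these data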
Target sequence (Q96RJ0 whole entry, looked up): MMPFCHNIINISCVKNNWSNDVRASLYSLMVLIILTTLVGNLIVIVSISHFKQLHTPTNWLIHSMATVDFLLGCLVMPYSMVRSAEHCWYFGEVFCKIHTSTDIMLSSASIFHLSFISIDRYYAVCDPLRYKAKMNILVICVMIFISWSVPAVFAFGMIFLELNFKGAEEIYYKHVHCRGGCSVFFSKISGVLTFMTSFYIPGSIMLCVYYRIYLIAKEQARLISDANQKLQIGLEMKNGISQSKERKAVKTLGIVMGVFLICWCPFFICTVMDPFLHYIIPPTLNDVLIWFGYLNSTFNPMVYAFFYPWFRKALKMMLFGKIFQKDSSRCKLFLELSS
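test system = CHO RD-HGA16 cells carrying human TAAR1 plus Gα16 | schedule = 17-24 h seeding, 75 min 37 °C dye, 30 min RT | compound dosing = 3 µM single concentration | control set = DMSO and PEA EC100 | replicates = n 1 | signal = Fluo-8 fluorescence, 5 s baseline then 140 s kinetic read | measure = percent activation vs PEA EC100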
OX1R antag-1 = antagonists of human orexin 1 receptor (OX1R); Orexin/Hypocretin receptor type 1 (Homo sapiens), O43613; OX1R-expressing cells, FRET antagonist read-out; inhibition, % at 6.6 µM; hit rate 1.8% among 330,000; AID 485270, 2010; in the data active = inhibition mostly above about 38%, no sharp cut-off; inactive = mostly below about 40%;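 also: 0% = agonist challenge alone and 100% = reference antagonist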
TAAR1 antag = human TAAR1 antagonists, primary screen, Fluo-8 calcium fluorescence, CHO RD-HGA16 cells. antagonist. AID 624466, 2012. hit rate 1.5% among 360,000. inhibition, % at 3 µM;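 active = inhibition above a per-plate cutoff, the mean inhibition of test compounds on that plate plus 3 SD, cut at about 49% in these data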;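 also: 0% = DMSO plus EC80 beta-PEA response and 100% = DMSO alone without agonist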
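Assay system: CHO-derived RD-HGA16 cells stably expressing human TAAR1 plus Gα16. Timing: 140 s kinetic read after compound, 140 s after agonist. Technique: kinetic Fluo-8 calcium fluorescence measurement. Measure: % inhibition of agonist calcium response.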
OX1R antag-2 = OX1R (HCRTR1) antagonists, primary screen, fluorescence, CHO/OX1R cells, Fluo-8 calcium, orexin A; Orexin/Hypocretin receptor type 1 (Homo sapiens), O43613; Fluo-8 calcium fluorescence; inhibition, % at 5 µM; hit rate 0.43% among 330,000;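 active = inhibition above its plate's threshold, mean inhibition of all tested compounds on the plate plus 3 SD, cut at about 37% in these data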;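 also: 0% = orexin A challenge wells and 100% = SB-334867-A antagonist wells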
GPR7 antagonist = GPR7 receptor antagonists, primary screen, cell-based, fluorescence, single concentration; hit rate 1.1% among 290,000; GPR7-expressing cells, fluorescence antagonist assay; AID 1861, 2009; inhibition, % at 4.4 µM; in the data active = inhibition above about 16%, passing the limit was not always enough;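 also: cells stimulated with the agonist NPW; 0% = agonist with vehicle and 100% = vehicle without agonist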
Target sequence (P48145 whole entry, looked up): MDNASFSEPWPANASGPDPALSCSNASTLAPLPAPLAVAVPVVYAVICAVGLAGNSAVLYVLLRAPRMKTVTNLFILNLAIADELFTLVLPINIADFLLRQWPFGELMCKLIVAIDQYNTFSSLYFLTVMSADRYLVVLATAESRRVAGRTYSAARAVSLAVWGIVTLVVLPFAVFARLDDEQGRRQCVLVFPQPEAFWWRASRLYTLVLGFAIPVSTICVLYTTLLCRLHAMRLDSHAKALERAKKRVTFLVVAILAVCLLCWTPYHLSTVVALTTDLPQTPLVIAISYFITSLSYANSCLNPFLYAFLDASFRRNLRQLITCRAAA
OX1R Fluo8 conf = OX1R (HCRTR1) antagonists, confirmation, fluorescence, CHO/OX1R cells, Fluo-8 calcium, orexin A; orexin A calcium Fluo-8 fluorescence; inhibition, % at 5 µM; shares compounds with OX1R antag-2; AID 492963, 2010; hit rate 38% among 1,100; in the data active = inhibition above about 29%;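 also: 0% = agonist challenge alone and 100% = reference antagonist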
CHO Ca counter = ATP-evoked calcium inhibition in parental CHO, counter-screen for OX1R antagonist project, cell-based, fluorescence, CHO-K1, triplicate | hit rate 9.3% among 1,100 | shares compounds with OX1R antag-2 | ATP-induced calcium, Fluo-8 fluorescence | inhibition, % at 5.6 µM;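 active = inhibition above a per-plate limit, the mean inhibition of that plate's test compounds plus 3 SD, cut at about 25% in these data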;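 also: 0% = ATP challenge with DMSO and 100% = DMSO without ATP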
OX1R HTRF confirm = OX1R (HCRTR1) antagonists, confirmation, cell-based, HTRF | shares compounds with OX1R antag-1 | OX1R-expressing cells, HTRF antagonist assay | inhibition, % at 6.6 µM | hit rate 49% among 1,800; in the data active = inhibition above about 55%;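 also: CHO cells expressing OX1R stimulated with orexin A at about EC80; 0% = agonist challenge alone and 100% = reference antagonist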
CHO-K1 HTRF cnt = signal inhibition in parental CHO-K1 cells, counter-screen for OX1R antagonist project, cell-based, HTRF; hit rate 48% among 1,800; HTRF counterscreen; inhibition, % at 6.6 µM; shares compounds with OX1R antag-1; in the data active = inhibition above about 17%;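 also: 0% = agonist challenge with vehicle and 100% = vehicle alone without agonist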
TAAR1 ag conf = human TAAR1 agonists, retest of hits, confirmation, Fluo-8 calcium fluorescence, CHO RD-HGA16 cells | shares compounds with TAAR1 ag | scaled: DMSO 0%, maximal phenethylamine 100% | activation, % at 3 µM | hit rate 82% among 2,400;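 active = activation above a cutoff set at the run's mean compound activation plus 3 SD, cut at about 39% in these data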
Ga16 nonsel ag = nonselective calcium mobilization agonists, CHO-Ga16 cells, counter-screen for hTAAR1 agonist project, cell-based, fluorescence, CHO-Ga16 parental line; Fluo-8 calcium fluorescence; normalized to maximal ATP response, DMSO zero; hit rate 50% among 2,400; activation, % at 3 µM; shares compounds with TAAR1 ag;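 active = activation above the run cutoff, the mean activation over all tested wells plus 3 SD, cut at about 12% in these data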;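 also: 0% = DMSO wells and 100% = maximal ATP response on the peak over basal ratio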
TAAR1 desensitize = TAAR1 desensitization by agonist hits, confirmation, counter-screen for TAAR1 agonist project, cell-based, fluorescence, tachyphylaxis. shares compounds with TAAR1 ag. CHO RD-HGA16 hTAAR1, Fluo-8 calcium, beta-PEA response inhibition. inhibition, % at 3 µM. hit rate 46% among 2,400. AID 651951, 2012;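 active = inhibition above the run cutoff, the mean inhibition of all test compounds plus 3 SD, cut at about 49% in these data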;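 also: beta-PEA stimulus applied at its EC80; loss of beta-PEA calcium signal after compound pretreatment read as receptor desensitization; 0% = DMSO with beta-PEA at EC80 and 100% = DMSO alone without agonist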
Ga16 nonsel ant = inhibition of ATP-evoked calcium response in CHO-Ga16 cells, counter-screen for TAAR1 agonist project, cell-based, fluorescence | shares compounds with TAAR1 ag | CHO-Ga16 ATP-induced calcium, Fluo-8 fluorescence | inhibition, % at 3 µM | hit rate 39% among 2,400 | AID 651952, 2012;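 active = inhibition above the plate's mean compound inhibition plus 3 SD, computed per plate, cut at about 22% in these data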;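 also: 0% = EC80 ATP with DMSO and 100% = DMSO wells without ATP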
* = called active by the depositor; . = not tested or not shown. This is a sample that favours compounds with a hit; in the whole collection about 4.5% have one here.

SMILES	CHO parental Ca	TAAR1 ag	OX1R antag-1	TAAR1 antag	OX1R antag-2	GPR7 antagonist	OX1R HTRF confirm	CHO-K1 HTRF cnt	others
CCOC(=O)c1ccc(Nc2nc(C(=O)OCC)nc3ccccc23)cc1	-7	3	35	41	-5	-10	.	.
COc1ccc(CNC(=O)C2Cc3cc(S(=O)(=O)N4CCCC4)ccc3N2C(C)=O)c(OC)c1 (stereo not drawn)	-10	4	2	-22	-26	-5	.	.
CCOC(=O)c1ccc(NC(=S)N2CCSC2c2ccc(Cl)cc2)cc1 (stereo not drawn)	28	123*	3	105*	40	0	.	.	OX1R Fluo8 conf=91*;CHO Ca counter=73*;TAAR1 ag conf=136*;Ga16 nonsel ag=94*;TAAR1 desensitize=106*;Ga16 nonsel ant=80*
CC(=O)Nc1ccc(NC(=O)Nc2ccccc2)cc1	5	.	-8	.	2	1	.	.	Ga16 nonsel ag=6;Ga16 nonsel ant=13
CCOC(=O)CC(S(=O)(=O)c1ccccc1)S(=O)(=O)c1ccccc1	.	9	.	-32	.	.	.	.
COc1ccc(NC(=O)C(=O)Nc2cccc3cccnc23)cc1OC	-4	0	81*	-4	53*	-20	93*	13	OX1R Fluo8 conf=61*;CHO Ca counter=-4
CSc1cccc(N2CC(C(=O)NCCN3C(=O)S/C(=C\c4cccnc4)C3=O)CC2=O)c1 (stereo not drawn)	-10	0	145*	1	33	.	112*	33*	OX1R Fluo8 conf=67*;CHO Ca counter=-6
O=C(c1ccc(C(F)(F)F)cc1)N1CCC(=O)N(C(COCc2ccccc2)Cc2ccccc2)CC1 (stereo not drawn)	-37	5	11	33	-40	-8	.	.
C=CCn1c(SCC(=O)Nc2sccc2C(N)=O)nc2sc(C)c(C)c2c1=O	-14	1	20	8	43	-4	.	.	OX1R Fluo8 conf=-1;CHO Ca counter=-15
CC(=C/c1ccccc1)/C=C1/SC(N2CCOCC2)=NC1=O	-5	6	108*	35	85*	-2	101*	-2	OX1R Fluo8 conf=80*;CHO Ca counter=3
O=C(Nc1ncn[nH]1)c1ccc(Cl)c(S(=O)(=O)N2CCCCCC2)c1	-3	2	12	-4	29	-4	.	.	OX1R Fluo8 conf=1;CHO Ca counter=7
COc1cccc(C(=O)NCC2CCCN2S(=O)(=O)c2ccccc2)c1 (stereo not drawn)	-30	5	49*	0	40	.	63*	-6	OX1R Fluo8 conf=13;CHO Ca counter=-18
O=C(Nc1ccccc1)[C@@H]1CC=C[C@@H]2CCN(Cc3ccc(Cl)c(Cl)c3)C(=O)[C@@H]21	-27	57*	85*	17	66*	.	92*	2	OX1R Fluo8 conf=56*;CHO Ca counter=-18;TAAR1 ag conf=51*;Ga16 nonsel ag=12*;TAAR1 desensitize=17;Ga16 nonsel ant=2
CNC(=O)NC(=O)C(C)OC(=O)c1c2c(nc3ccccc13)/C(=C/c1cccs1)CC2 (stereo not drawn)	-21	3	66*	29	52*	-9	93*	9	OX1R Fluo8 conf=92*;CHO Ca counter=0
O=C(CCc1c[nH]c2ccccc12)Nc1ccc(Oc2cccnc2)cc1	.	0	.	12	.	.	.	.
c1ccc(CN2CCC3CC2c2cc(N4CCCCC4)ccc23)cc1 (stereo not drawn)	.	-1	.	-32	.	.	.	.
Cc1ccc(NC(=O)COc2cccc(Oc3ccccc3)c2)cc1S(=O)(=O)N1CCOCC1	-5	11	30*	40	45*	.	18	0	OX1R Fluo8 conf=32*;CHO Ca counter=-8
O=c1oc(C2(O)CCCCC2)cc2ccc(Br)cc12	-16	10	1	25	-4	.	.	.
COc1ccc(CNc2nc(-c3ccccc3)nc3ccccc23)cc1OC	-14	8	85*	-41	12	5	68*	6
COc1ccc2cc(/C=N/NC(=O)CN(c3ccccc3OC)S(=O)(=O)c3ccccc3)c(Cl)nc2c1	.	10	.	15	.	.	.	.
C=CCn1c(SCc2ccc(C(=O)Nc3nccs3)cc2)nnc1-c1ccc(C)c(Cl)c1	3	8	79*	65*	70*	-8	82*	1	OX1R Fluo8 conf=69*;CHO Ca counter=18
c1ccc(Nc2nc(NCc3ccco3)c3ccccc3n2)cc1	18	56*	16	41	31	-9	.	.	OX1R Fluo8 conf=15;CHO Ca counter=15;TAAR1 ag conf=84*;Ga16 nonsel ag=8;TAAR1 desensitize=85*;Ga16 nonsel ant=29*
O=C(Nc1ccc(F)c(Cl)c1)[C@@H]1O[C@H](CO)[C@H](O)[C@H](O)[C@H]1O	.	2	.	-1	.	.	.	.
CCC(=O)c1ccc(OC(=O)c2ccc(Br)o2)cc1	25	123*	-10	84*	40	-7	.	.	OX1R Fluo8 conf=38*;CHO Ca counter=39*;TAAR1 ag conf=76*;Ga16 nonsel ag=71*;TAAR1 desensitize=64*;Ga16 nonsel ant=51*
COc1ccc(-c2cc3nc(-c4ccccc4)cc(N4CCC5(CC4)OCCO5)n3n2)cc1	-9	6	50*	26	67*	-4	68*	11	OX1R Fluo8 conf=31*;CHO Ca counter=-9
Cc1cc(C)cc(N(C(=O)c2ccccn2)C(C(=O)NC2CCCCC2)c2cccs2)c1 (stereo not drawn)	-23	-3	64*	-21	48*	-5	67*	0	OX1R Fluo8 conf=6;CHO Ca counter=-17

Screens as filed in PubChem BioAssay.
